According to ChEMBL document CHEMBL1150874, “Antiviral phenylpropanoid glycosides from the medicinal plant Markhamia lutea” (J Nat Prod, 1998):
Converted amounts (≈) assume the structure as drawn.

Key:
[1] = Selectivity index, ratio of EC50 for RSV long by cytopathic effect over IC50 for human Hep2 cells; type: functional, HEp-2
[2] = system: Respiratory syncytial virus; assay: Antiviral activity against RSV long infected in human Hep2 cells assessed as virus-induced cytopathic effect after 3 days; type: functional, organism-based; conditions: HEp-2, 72 h
[3] = Cytotoxicity against RSV long infected human Hep2 cells after 3 days; type: cell-based; conditions: HEp-2, 72 h
[4] = system: Respiratory syncytial virus; assay: Antiviral activity against RSV infected in human Hep2 cells assessed as virus-induced cytopathic effect administered 3 hrs postinfection; type: functional, organism-based; conditions: HEp-2, 3 h
Method in brief: (§1)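 RSV (Long, CPE) in Hep-2 cells, seeded the day before at 10 000 cells/well in high-glucose DMEM with 2% or 10% heat-inactivated FBS. Virus (3000 PFU) or medium alone was adsorbed for 3 h at 37 °C, then 3-fold dilutions were added (eight concentrations, 830-0.38 or […] final). Incubation was 3 days at 37 °C, then neutral red stain. EC50 and IC50 were in µg/mL; SI = IC50/EC50.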

[5] = Cytotoxicity against HSV1 infected human Hep2 cells after 3 days; type: cell-based; conditions: HEp-2, 72 h
[6] = Cytotoxicity against HSV2 infected human Hep2 cells after 3 days; type: cell-based; conditions: HEp-2, 72 h
[7] = Cytotoxicity against VZV 3CV-1 infected human Hep2 cells after 3 days; type: cell-based; conditions: HEp-2, 72 h
[8] = Selectivity index, […] for human Hep2 cells administered 3 hrs after infection; type: functional, HEp-2; method in brief: as §1
[9] = system: Respiratory syncytial virus; assay: Antiviral activity against RSV A-2 infected in human Hep2 cells after 3 days by plaque neutralization assay; type: functional, organism-based; conditions: HEp-2, 72 h
[10] = Cytotoxicity against human Hep2 cells administered 3 hrs postinfection; type: cell-based; conditions: HEp-2, 3 h; method in brief: as §1
[11] = Cytotoxicity against mCMV RM-461 infected human Hep2 cells after 3 days; type: cell-based; conditions: HEp-2, 72 h
Human alphaherpesvirus 1 = assay: Antiviral activity against HSV1 infected in human Hep2 cells assessed as virus-induced cytopathic effect after 3 days; type: functional, organism-based; conditions: Human alphaherpesvirus 1, HEp-2, 72 h
[12] = Selectivity index, ratio of EC50 for HSV2 by cytopathic effect over IC50 for human Hep2 cells; type: functional, HEp-2
[13] = Selectivity index, ratio of EC50 for HSV1 by cytopathic effect over IC50 for human Hep2 cells; type: functional, HEp-2
Human alphaherpesvirus 2 = assay: Antiviral activity against HSV2 infected in human Hep2 cells assessed as virus-induced cytopathic effect after 3 days; type: functional, organism-based; conditions: Human alphaherpesvirus 2, HEp-2, 72 h
Murine cytomegalovirus = assay: Antiviral activity against mCMV RM461 infected in human Hep2 cells assessed as virus-induced cytopathic effect after 3 days; conditions: HEp-2, 72 h
Human alphaherpesvirus 3 = assay: Antiviral activity against VZV 3CV-1 infected in human Hep2 cells after 3 days by plaque neutralization assay; type: functional, organism-based; conditions: Human alphaherpesvirus 3, HEp-2, 72 h
[14] = Selectivity index, ratio of EC50 for mCMV RM461 by cytopathic effect over IC50 for human Hep2 cells; type: functional, HEp-2
[15] = Selectivity index, […] for human Hep2 cells; type: functional, HEp-2
[16] = Cytotoxicity against RSV A-2 infected human Hep2 cells after 3 days; type: cell-based; conditions: HEp-2, 72 h

CC(=O)Oc1ccc(/C=C/C(=O)OC[C@H]2O[C@@H](OCCc3ccc(OC(C)=O)c(OC(C)=O)c3)[C@H](OC(C)=O)[C@@H](O[C@@H]3O[C@@H](C)[C@H](OC(C)=O)[C@@H](OC(C)=O)[C@H]3OC(C)=O)[C@@H]2OC(C)=O)cc1OC(C)=O [ISOVERBASCOSIDE NOAACETATE]
Ratio IC50/EC50 [1]: 3.3 | EC50 [2]: 3.4 µg/mL (≈ 3.39 µM) | IC50 ([3]; read-out: IC50): 11.2 µg/mL (≈ 11.2 µM)

C[C@@H]1O[C@@H](O[C@@H]2[C@@H](O)[C@H](OCCc3ccc(O)c(O)c3)O[C@H](COC(=O)/C=C/c3ccc(O)c(O)c3)[C@H]2O)[C@H](O)[C@H](O)[C@H]1O [ISOACTEOSIDE]
EC50 [4]: 0.17 µg/mL (≈ 0.272 µM) | IC50 [5]: 30 µg/mL (≈ 48 µM) | IC50 [6]: 27 µg/mL (≈ 43.2 µM) | IC50 [7]: 75 µg/mL (≈ 120 µM) | Ratio IC50/EC50 [1]: 84 | Ratio IC50/EC50 [8]: 735 | EC50 [9]: 1.1 µg/mL (≈ 1.76 µM) | IC50 [10]: 125 µg/mL (≈ 200 µM) | EC50 [2]: 0.62 µg/mL (≈ 0.993 µM) | IC50 [11]: 89 µg/mL (≈ 142 µM) | IC50 ([3]; read-out: IC50): 51.4 µg/mL (≈ 82.3 µM)

CC(=O)OC[C@H]1O[C@@H](OCCc2ccc(O)c(O)c2)[C@H](OC(C)=O)[C@@H](O[C@@H]2O[C@@H](C)[C@H](OC(C)=O)[C@@H](OC(C)=O)[C@H]2OC(C)=O)[C@@H]1OC(=O)/C=C/c1ccc(O)c(O)c1
Ratio IC50/EC50 [1]: 4.4 | EC50 [2]: 5.87 µg/mL (≈ 7.03 µM) | IC50 ([3]; read-out: IC50): 26.2 µg/mL (≈ 31.4 µM)

C[C@@H]1O[C@@H](O[C@H]2[C@H](O)[C@@H](COC(=O)/C=C/c3ccc(O)c(O)c3)O[C@@H](OCCc3ccc(O)c(O)c3)[C@@H]2O[C@@H]2OC[C@](O)(CO)[C@@H]2O)[C@H](O)[C@H](O)[C@H]1O [LUTEOSIDE B]
EC50 [4]: 0.23 µg/mL (≈ 0.304 µM) | IC50 [5]: 93 µg/mL (≈ 123 µM) | IC50 [6]: 90 µg/mL (≈ 119 µM) | Ratio IC50/EC50 [1]: >19 | Ratio IC50/EC50 [8]: 780 | IC50 [10]: 180 µg/mL (≈ 238 µM) | EC50 [2]: 3.4 µg/mL (≈ 4.49 µM) | IC50 ([3]; read-out: IC50): > 67 µg/mL

Nc1nc2c(ncn2COCCO)c(=O)[nH]1 [ACYCLOVIR]
IC50 [5]: > 67 µg/mL | IC50 [6]: > 10 µg/mL | EC50 (Human alphaherpesvirus 1): 0.26 µg/mL (≈ 1.15 µM) | Ratio IC50/EC50 [12]: >4.3 | Ratio IC50/EC50 [13]: >250 | EC50 (Human alphaherpesvirus 2): 2.3 µg/mL (≈ 10.2 µM)

C[C@@H]1O[C@@H](O[C@@H]2[C@@H](O)[C@H](OCCc3ccc(O)c(O)c3)O[C@H](CO)[C@H]2OC(=O)/C=C/c2ccc(O)c(O)c2)[C@H](O)[C@H](O)[C@H]1O [ACETOSIDE]
EC50 [4]: 0.26 µg/mL (≈ 0.416 µM) | IC50 [6]: 71 µg/mL (≈ 114 µM) | Ratio IC50/EC50 [1]: 85 | Ratio IC50/EC50 [8]: 415 | EC50 [9]: 9.7 µg/mL (≈ 15.5 µM) | IC50 [10]: 108 µg/mL (≈ 173 µM) | EC50 [2]: 0.8 µg/mL (≈ 1.28 µM) | IC50 [11]: 44 µg/mL (≈ 70.4 µM) | IC50 [3]: 76.9 µg/mL (≈ 123 µM)

Nc1nc2c(ncn2COC(CO)CO)c(=O)[nH]1 [GANCICLOVIR]
EC50 (Murine cytomegalovirus): 5 µg/mL (≈ 19.6 µM) | EC50 (Human alphaherpesvirus 3): 26.7 µg/mL (≈ 105 µM) | IC50 [7]: 840 µg/mL (≈ 3290 µM) | Ratio IC50/EC50 [14]: >20 | IC50 [11]: > 100 µg/mL

CC(=O)O[C@@H]1[C@@H](OC(C)=O)[C@H](C)O[C@@H](O[C@@H]2[C@@H](OC(C)=O)[C@H](OCCc3ccc(O)c(O)c3)O[C@H](COC(=O)/C=C/c3ccc(O)c(O)c3)[C@H]2OC(C)=O)[C@@H]1OC(C)=O
Ratio IC50/EC50 [1]: 8.2 | EC50 [2]: 1.93 µg/mL (≈ 2.31 µM) | IC50 ([3]; read-out: IC50): 15.9 µg/mL (≈ 19 µM)

CC(=O)OC[C@H]1O[C@@H](OCCc2ccc(OC(C)=O)c(OC(C)=O)c2)[C@H](OC(C)=O)[C@@H](O[C@@H]2O[C@@H](C)[C@H](OC(C)=O)[C@@H](OC(C)=O)[C@H]2OC(C)=O)[C@@H]1OC(=O)/C=C/c1ccc(OC(C)=O)c(OC(C)=O)c1 [VERBASCOSIDE NONAACETATE]
IC50 ([3]; read-out: IC50): 33.7 µg/mL (≈ 33.6 µM)

CC(=O)OC[C@H]1O[C@@H](OCCc2ccc(O)c(O)c2)[C@H](O[C@@H]2OC[C@](O)(CO)[C@@H]2O)[C@@H](O[C@@H]2O[C@@H](C)[C@H](O)[C@@H](O)[C@H]2O)[C@@H]1OC(=O)/C=C/c1ccc(O)c(O)c1 [LUTEOSIDE A]
EC50 [4]: 11 µg/mL (≈ 13.8 µM) | Ratio IC50/EC50 [1]: 89 | Ratio IC50/EC50 [8]: 16 | IC50 [10]: 180 µg/mL (≈ 225 µM) | EC50 [2]: 0.87 µg/mL (≈ 1.09 µM) | IC50 ([3]; read-out: IC50): 77 µg/mL (≈ 96.4 µM)

NC(=O)c1ncn([C@@H]2O[C@H](CO)[C@@H](O)[C@H]2O)n1 [RIBAVIRIN]
Ratio IC50/EC50 [15]: 11 | EC50 [4]: 2.3 µg/mL (≈ 9.42 µM) | Ratio IC50/EC50 [1]: 19 | Ratio IC50/EC50 [8]: 10.8 | EC50 [9]: 2.2 µg/mL (≈ 9.01 µM) | IC50 [16]: 25 µg/mL (≈ 102 µM) | IC50 [10]: 25 µg/mL (≈ 102 µM) | EC50 [2]: 1.8 µg/mL (≈ 7.37 µM) | IC50 ([3]; read-out: IC50): 35 µg/mL (≈ 143 µM)

COc1cc(/C=C/C(=O)OC[C@H]2O[C@@H](OCCc3ccc(O)c(O)c3)[C@H](O[C@@H]3OC[C@](O)(CO)[C@@H]3O)[C@@H](O[C@@H]3O[C@@H](C)[C@H](O)[C@@H](O)[C@H]3O)[C@@H]2O)ccc1O [LUTEOSIDE C]
EC50 [4]: 12 µg/mL (≈ 15.6 µM) | Ratio IC50/EC50 [1]: 12 | Ratio IC50/EC50 [8]: >28 | IC50 [10]: > 330 µg/mL | EC50 [2]: 15.5 µg/mL (≈ 20.1 µM) | IC50 ([3]; read-out: IC50): 189 µg/mL (≈ 245 µM)
